The source of these data is ChEMBL document CHEMBL2311425, “Histone deacetylase (HDAC) inhibitors with a novel connecting unit linker region reveal a selectivity profile for HDAC4 and HDAC5 with improved activity against chemoresistant cancer cells” (J Med Chem, 2013).

Experiment [1] concerns A2780. In words: Potentiation of 8 uM cisplatin-induced toxicity in 5 uM cisplatin resistant human A2780 cells at 1.5 uM pretreated for 48 hrs followed by 5 uM cisplatin treatment by MTT assay. In kind it is functional.
Experiment [2] concerns the target T1, Histone deacetylase 8 (Homo sapiens, UniProt Q9BY41).
T1 sequence (Q9BY41 whole entry): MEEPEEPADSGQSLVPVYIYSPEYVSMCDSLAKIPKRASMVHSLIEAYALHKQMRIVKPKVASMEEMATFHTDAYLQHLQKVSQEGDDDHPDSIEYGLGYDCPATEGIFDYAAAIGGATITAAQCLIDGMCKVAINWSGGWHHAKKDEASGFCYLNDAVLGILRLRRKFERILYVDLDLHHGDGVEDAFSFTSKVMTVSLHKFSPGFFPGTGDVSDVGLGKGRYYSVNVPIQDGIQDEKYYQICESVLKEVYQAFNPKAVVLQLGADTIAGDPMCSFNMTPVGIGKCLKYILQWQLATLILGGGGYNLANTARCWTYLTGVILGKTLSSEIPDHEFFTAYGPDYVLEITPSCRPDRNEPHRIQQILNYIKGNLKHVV
In words: Inhibition of human HDAC8 by fluorescence assay.

Experiment [3] relates to KYSE-510. In words: Potentiation of 0.75 uM cisplatin-induced toxicity in 0.5 uM cisplatin resistant human KYSE-510 cells at 1.5 uM pretreated for 48 hrs followed by 0.5 uM cisplatin treatment by MTT assay. The format is functional. In short, it runs like this: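 Cisplatin-resistant Kyse510 CisR (derived by weekly cycles of cisplatin over 24−30 weeks), grown in RPMI 1640 with 10% FCS at 37 °C, 5% CO₂. Test agent added 48 h before cisplatin, then 72 h further incubation. Viability by MTT (read at 544/690 nm) relative to untreated control wells. Combination index by Chou−Talalay method. Mean of three experiments.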
(Formazan colour is commonly taken as a measure of viable cells.)

Experiment [4] relates to MDA-MB-231. In words: Potentiation of 10 uM cisplatin-induced toxicity in 1 uM cisplatin resistant human MDA-MB-231 cells at 1 uM pretreated for 48 hrs followed by 1 uM cisplatin treatment by MTT assay. The format is functional.

The structures appear in SMILES notation.

As a reminder, the IC50 is the concentration that inhibits the measured activity by half. High values mean lower potency, low ones higher potency. As to `Cc1cc(C)cc(C(=O)NOCCCCCC(=O)NO)c1`, the Activity entry in experiment [1], in experiment [3] and in experiment [4] was “Dose-dependent effect” in each case. Further, the “fractional inhibitory concentration index (FICI)” value in experiment [1] is reported as 0.74; in experiment [3] it was 0.05; in experiment [4], 0.85. In addition, it took 1.28 µM to reach half-maximal inhibition in experiment [2] (IC50).
